The record followed here is article PMC9532784 (Food Chemistry: X, 2022).

This test has as its system PDE4. Kind of test: In vitro PDE4-inhibitory assay. Conditions: ratio of IC50 values. Type of test: biochemical. In outline: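 Fluorescence-polarization kit. Test compound diluted in assay buffer containing 10 % DMSO (dilution solvent, not final), then added to reactions with PDE4 and 200 nM FAM-cAMP for 1 h at room temperature. Binding agent (1:99 in diluent) added for 30 min at RT with slow shaking; FP read at ex 485/em 528 nm. Triplicate per concentration; % activity = (FP−FPb)/(FPt−FPb)×100. IC50 from dose-response fit; ratios taken between IC50s.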

Molecules are shown by their SMILES.

As to `C[C@@H]1O[C@@H](O[C@H]2C(=O)c3c(O)cc(O)cc3O[C@@H]2c2ccc(O)c(O)c2)[C@H](O)[C@H](O)[C@H]1O` [Astilbin], the “fold higher PDE4 inhibitory effect than isoastilbin” value (versus isoastilbin) is recorded as 8.9 fold. In addition, the “fold higher PDE4 inhibitory effect than neoastilbin” value (versus neoastilbin) was found to be 2.9 fold.
